The test system of test [1] is Stenotrophomonas maltophilia. Nature of the test: Antimicrobial activity against Stenotrophomonas maltophilia K279a expressing beta-lactamase L1 and L2 by agar dilution method. The test is classed as functional. The gist of the method:
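MICs by BSAC standard agar dilution on Mueller-Hinton agar against wild-type K279a and its ampR frameshift derivative.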
(In general: In agar dilution the substance is mixed into plates at graded concentrations.)

Test [2] relates to Stenotrophomonas maltophilia. As to the kind of experiment: Antimicrobial activity against Stenotrophomonas maltophilia K279a harboring -121 frameshift mutation in ampR gene by agar dilution method. The test is classed as functional. The gist of the method:
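MICs by BSAC standard agar dilution on Mueller-Hinton agar against S. maltophilia K279a carrying a frameshift-disrupted ampR (ampRFS); values in mg/liter.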

Test [3] deals with Stenotrophomonas maltophilia. As to the kind of experiment: Induction of beta-lactamase L1 expression in Stenotrophomonas maltophilia K279a at 5 to 20 mg/L after 2 hrs […]. The format is functional, organism-based. The gist of the method: (§1)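 Cells at OD600 0.4 grown 2 h with inducer at the stated concentration. Nitrocefin-hydrolysing activity measured in cell extracts, total first, then L2 alone after adding EDTA to 100 μM (inhibits L1). L1 = total − L2. Specific activity divided by that of an identically treated uninduced culture gives fold induction. Mean of three experiments.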

Test [4] relates to Stenotrophomonas maltophilia. As to the kind of experiment: Induction of beta-lactamase L2 expression in Stenotrophomonas maltophilia K279a at 5 to 20 mg/L after 2 hrs […]. The test is classed as functional, organism-based. The gist of the method: as §1
Test [5] concerns Stenotrophomonas maltophilia. As to the kind of experiment: Induction of beta-lactamase L1 expression in Stenotrophomonas maltophilia M1 mutant assessed as L1 activity at 10 mg/L after 2 hrs by […] method. The format is functional. Put shortly:
(§2)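 Nutrient broth cultures were grown to OD600 0.4, then exposed to 10 mg/liter imipenem as inducer for 2 h. Uninduced cultures were grown to OD600 0.6. Total nitrocefin-hydrolysing specific activity of cell extracts was read spectrophotometrically, then reassayed after adding EDTA to 100 μM to inhibit L1. Values are percent L1 or L2 of total activity, as means of three experiments.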

Test [6] has as its system Stenotrophomonas maltophilia. Nature of the test: Induction of beta-lactamase L2 expression in Stenotrophomonas maltophilia M1 mutant assessed as L2 activity at 10 mg/L after 2 hrs by […] method. The test is classed as functional. Put shortly:
as §2

Test [7] deals with Stenotrophomonas maltophilia. As to the kind of experiment: Induction of beta-lactamase L1 expression in Stenotrophomonas maltophilia M2 mutant assessed as L1 activity at 10 mg/L after 2 hrs by […] method. The test is classed as functional. The gist of the method: as §2
Test [8] has as its system Stenotrophomonas maltophilia. Nature of the test: Induction of beta-lactamase L2 expression in Stenotrophomonas maltophilia M2 mutant assessed as L2 activity at 10 mg/L after 2 hrs by […] method. The test is classed as functional. The gist of the method: as §2
For test [9], the system named is Stenotrophomonas maltophilia. As to the kind of experiment: Induction of beta-lactamase L1 expression in Stenotrophomonas maltophilia K279a at 0.1 to 0.8 mg/L after 2 hrs […]. The test is classed as functional, organism-based. The gist of the method: as §1
Test [10] concerns Stenotrophomonas maltophilia. As to the kind of experiment: Induction of beta-lactamase L2 expression in Stenotrophomonas maltophilia K279a at 0.1 to 0.8 mg/L after 2 hrs […]. The test is classed as functional, organism-based. Put shortly:
as §1

≈ marks a conversion by molar mass, not a printed value. Calls of active or inactive are those of the source. The calls are words filed in the database; no cut-off is given here.

Broadly, the MIC is the lowest concentration that inhibits growth of the organism. Take `CO/N=C(\C(=O)N[C@@H]1C(=O)N2C(C(=O)O)=C(COC(C)=O)CS[C@H]12)c1csc(N)n1` [CEFOTAXIME]: the minimum inhibitory concentration (MIC) in [1] was 1020 µg/mL (≈ 2250 µM); in test [2], < 4 µg/mL.
In the case of `C[C@@H](O)[C@H]1C(=O)N2C(C(=O)O)=C(S[C@@H]3CN[C@H](C(=O)N(C)C)C3)[C@H](C)[C@H]12` [MEROPENEM], the minimal inhibitory concentration (MIC) in test [1] was 64 µg/mL (≈ 167 µM); in test [2] it was < 4 µg/mL.
The corresponding values for `CC(C)(O/N=C(\C(=O)N[C@@H]1C(=O)N2C(C(=O)[O-])=C(C[n+]3ccccc3)CS[C@H]12)c1csc(N)n1)C(=O)O` [CEFTAZIDIME] are 128 µg/mL (≈ 234 µM) and < 4 µg/mL.
Regarding `CO[C@@]1(NC(=O)Cc2cccs2)C(=O)N2C(C(=O)O)=C(COC(N)=O)CS[C@@H]21`, the outcome in test [3] and in test [4] was Active.
Turning to `CCN1CCN(C(=O)N[C@@H](C(=O)N[C@@H]2C(=O)N3[C@@H]2SC(C)(C)[C@@H]3C(=O)O)c2ccccc2)C(=O)C1=O` [PIPERACILLIN], the minimum inhibitory concentration (MIC) in [1] came to 2050 µg/mL (≈ 3960 µM); in test [2], 32 µg/mL.
As for `C[C@@H](O)[C@H]1C(=O)N2C(C(=O)O)=C(SCCNC=N)C[C@H]12` [IMIPENEM ANHYDROUS], the MIC in [1] was 64 µg/mL (≈ 214 µM); in test [2], < 4 µg/mL. Also, the Activity is given as 66% in test [5], 34% in test [6], 61% in [7] and 39% in test [8]. The outcome in test [9] and in test [10] was Active.
For the compound `CC1(C)S[C@@H]2[C@H](NC(=O)[C@H](N)c3ccccc3)C(=O)N2[C@H]1C(=O)O` [AMPICILLIN], the minimal inhibitory concentration (MIC) stood at 2050 µg/mL (≈ 5860 µM) in test [1] and 8 µg/mL in test [2].

The record behind these values is ChEMBL document CHEMBL1255287, “Induction of L1 and L2 beta-lactamase production in Stenotrophomonas maltophilia is dependent on an AmpR-type regulator” (2008).
